MT1-MMP act inh: inhibitors of human MT1-MMP activation | 360,000 compounds, 0.061% hits | GFP/RFP ratio change, % at 20 µM | P50281 | HT1080 RFP-PRO-GFP cells, GFP/RFP ratio fluorescence, overnight; percent of plate control window, DMSO zero;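 active = GFP/RFP ratio change of at least 30% with cell ATP level not reduced by more than half and red fluorescence within 50% of control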
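Material – HT1080 RFP-PRO-GFP cells · Control set – DMSO wells and RFP-L50D-GFP cells · Incubation – overnight cell settling, then overnight compound exposure, 37 °C, 5% CO2 · Compound dosing – single-point 20 µM compound, 1% DMSO · Read-out – GFP/RFP fluorescence ratio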
SKN-1 inh: blocks SKN-1 activity in C. elegans; C. elegans VP596 Pgst-4::GFP/RFP ratio, acrylamide-induced, 24 h; inhibition, % at 21.8 µM; 360,000 compounds, 0.49% hits; AID 624304;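 active = interference check ratio from 0.5 to 1.5 plus GFP to RFP signal ratio inhibition reaching or exceeding a fixed threshold, cut at about 30% in these data, passing the limit was not always enough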
CSN deneddyl inh: blocks human CSN-mediated cullin deneddylation | Q92905 | Purified CSN, SCF-Nedd8-OG deneddylation, fluorescence polarization | inhibition, % at 12.5 µM | 360,000 compounds, 0.38% hits | AID 651999;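 active = pattern-corrected inhibition above about 35%, with an unprinted fluorescence ratio check between 0.5 and 1.5, limit read from the data, passing the limit was not always enough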;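 also: 0% = enzyme with substrate and 100% = substrate without enzyme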
Target sequence (Q92905 whole entry, looked up, one chain of several): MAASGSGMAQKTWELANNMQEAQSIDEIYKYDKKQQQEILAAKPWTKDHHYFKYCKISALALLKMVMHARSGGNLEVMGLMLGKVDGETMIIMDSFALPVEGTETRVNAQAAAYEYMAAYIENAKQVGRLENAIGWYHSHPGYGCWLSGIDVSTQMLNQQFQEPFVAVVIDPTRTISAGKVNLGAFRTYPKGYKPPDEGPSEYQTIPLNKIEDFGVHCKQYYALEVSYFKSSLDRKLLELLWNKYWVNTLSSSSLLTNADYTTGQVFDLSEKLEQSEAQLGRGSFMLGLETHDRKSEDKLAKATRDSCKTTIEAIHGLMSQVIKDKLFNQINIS
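Assay system: HEK293T-derived human Csn5 enzyme; quantity: 0.24 nM enzyme; medium: Tris/NaCl/DTT buffer, pH 7.5; also added: substrate SCFSkp2-Nedd8OG, 10 nM; doses: 12.5 µM compound; schedule: 90 min reaction at room temperature; signal: FP; read-out: % inhibition of substrate cleavage by Csn5; benchmarks: substrate-only high control, full reaction low control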
DNMT1 inh: DNMT1 (human) enzyme inhibition | 360,000 compounds, 0.83% hits | P26358 | DNMT1 molecular beacon, Hinp1I cleavage, fluorescence | inhibition (reported as % activation of signal), % at 10 µM; in the data active = inhibition above about 50%
SUMO1 PPI mod: SUMO1-SIM interaction modulation | SUMO1 binding to a labelled peptide, TR-FRET, 1 h | 360,000 compounds, 0.33% hits | inhibition, % at 20 µM | P63165; in the data active = inhibition above about 37%
Target sequence (P63165 whole entry, looked up): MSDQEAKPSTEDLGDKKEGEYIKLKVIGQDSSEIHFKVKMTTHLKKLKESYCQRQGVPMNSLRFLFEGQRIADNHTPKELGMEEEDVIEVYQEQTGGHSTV
Rpn11 block: blocks the human proteasome subunit Rpn11; O00487; human 26S proteasome, Ub4-pepOG fluorescence polarization; 20S core pre-blocked with epoxomicin; inhibition, % at 20 µM; 360,000 compounds, 0.59% hits; AID 588493;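 active = inhibition at 20 µM, scaled to each plate's controls, above about 33%, limit read from the data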
MT1-MMP act val: MT1-MMP (human) activation inhibition, single-concentration validation | shares compounds with MT1-MMP act inh | HT1080 RFP-PRO-GFP cells, GFP and RFP fluorescence ratio, overnight | inhibition, % at 20 µM | 200 compounds, 10% hits | AID 652235;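 active = inhibition of at least 50% in the primary cell screen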
* marks the source's active call; other numbers are inactive results; . = not tested or not shown. Compounds with a hit are over-represented: about 2.3% of the library has one in this group of screens.

SMILES	MT1-MMP act inh	SKN-1 inh	CSN deneddyl inh	DNMT1 inh	SUMO1 PPI mod	Rpn11 block	MT1-MMP act val
CN1/C(=C\C(=O)CN2C(=O)NC3(CCCCCC3)C2=O)C(C)(C)c2ccccc21	34*	57	14	0	-5	14	27
O=C(NCCCn1ccnc1)c1cccnc1	32*	-6	4	5	2	-2	2
CCCCCCc1nc2nc(Cl)c(Cl)nc2[nH]1	-7	3	7	6	5	-3	.
COc1cc(C(O)c2nc(-c3ccncc3)cs2)ccc1F (stereo not drawn)	-3	-6	0	3	-1	-4	.
COc1ccc(/C=C2\SC(N)=NC2=O)cc1Br	-2	1	9	-7	-14	6	.
N#CCCN1CCCc2cc(N=Nc3ccc(C(F)(F)F)cc3)ccc21	32*	8	2	-10	-49	2	28
COc1ccccc1-c1n[nH]nc1C1=CC(=O)C[C@H](c2ccc(F)cc2)C1	0	11	7	-3	-7	-1	.
Cc1ccc(C)c(Nc2nc(N)c3ccccc3n2)c1	31*	-1	-14	-3	2	1	19
CC(=O)Nc1sc(N/N=C/c2ccccc2)nc1-c1ccc(C)cc1	2	8	1	-7	0	1	.
O=S(=O)(c1ccc2nc(COc3ccc(Cl)cc3Cl)[nH]c2c1)N1CCOCC1	35*	-12	3	1	2	-6	14
Cc1cc(Br)ccc1SCC(=O)OCC(O)=C(C#N)c1nc2ccccc2[nH]1	2	6	18	13	-7	38	.
Cc1cc2ccccc2n1CCNC(=O)COc1ccccc1	40*	49	-7	-10	-26	-9	4
Cc1ccc(N2C(=NC(=O)c3ccccc3)SC3CS(=O)(=O)CC32)cc1 (stereo not drawn)	-1	-12	3	5	3	1	.
Cc1cc2ccccc2n1CCNC(=O)c1ccc(Br)o1	37*	37*	3	-6	3	-9	4
CCCS(=O)(=O)NCc1ccc2c(c1)cc(C)n2C	34*	53*	0	-9	-20	3	10
N#CC(C#N)=NNc1ccc([N+](=O)[O-])cc1	33*	90*	9	-2	-44	23	26
Cc1c(C(=O)O)c(O)cc2c1C(=O)c1c(O)c([C@@H]3O[C@H](CO)[C@@H](O)[C@H](O)[C@H]3O)c(O)c(O)c1C2=O	50*	70	-2	1	-16	3	41
CN(CCCC(=O)O)c1ccc(N=Nc2ccc([N+](=O)[O-])cc2)cc1	53*	2	0	-3	-19	11	49
Cc1ccccc1C1=C/C(=C(\SS/C(C(=O)c2ccc(OCC(=O)O)c(Cl)c2Cl)=C2\C=C(c3ccccc3C)SS2)C(=O)c2ccc(OCC(=O)O)c(Cl)c2Cl)SS1	34*	-2	29	47	116*	9	41
CC(O)(c1ccccc1)c1nc(-c2ccncc2)cs1 (stereo not drawn)	-2	-11	0	3	7	-4	.
Cc1cc2cc(CNC(=O)c3ccc(S(=O)(=O)N4CCCCC4)cc3)ccc2n1C	40*	62*	-6	36	-12	-14	4
COc1ccc(Br)cc1CNc1ccc(O)cc1	52*	-4	2	-25	3	4	0
C[C@H](CO)N1C[C@H](C)[C@@H](CN(C)S(=O)(=O)c2ccc(F)cc2)Oc2ccc(NC(=O)CCN3CCOCC3)cc2C1=O	32*	13	-3	-3	1	3	-1
CN1C2=CC=CC=CC2=[N+](C)C12C=CC(=[N+]([O-])[O-])C=C2[N+](=O)[O-] (stereo not drawn)	39*	12	10	-9	-32	8	31
CCCCC(=O)NCc1ccc2c(c1)cc(C)n2C	47*	50*	2	-4	-21	-17	10
SMILES	MT1-MMP act inh	SKN-1 inh	CSN deneddyl inh	DNMT1 inh	SUMO1 PPI mod	Rpn11 block	MT1-MMP act val
Cc1cc(SCc2ccc(Cl)c(Cl)c2)nc(=O)[nH]1	0	-1	-1	-4	2	5	.
O=C(COC(=O)/C=C/c1ccco1)NCc1ccccc1Cl	6	7	1	2	-12	-9	.
O=C(Nc1ccccn1)C(c1ccccc1)c1ccccc1	0	12	-3	-3	-4	-8	.
O=C(N/N=C/C1CC=CCC1)c1cc2ccccc2cc1O (stereo not drawn)	35*	-1	6	-15	1	13	4
N#Cc1c(SCC(=O)Nc2ccc(Cl)cc2Cl)sc2c(O)cc(=O)[nH]c12	1	13	10	21	4	38	.
C/C(=N\Nc1nc2ccccc2[nH]1)c1ccc([N+](=O)[O-])cc1	51*	6	1	12	-19	7	21
Cc1cccc[n+]1CC(=O)/C=C1\N(C)c2ccccc2C1(C)C	41*	51	4	5	-3	9	47
Nc1nc(Nc2cccc(F)c2)nc2ccccc12	35*	2	-2	-7	-4	-2	25
CN1/C(=C/C=C/c2n(C)c3cc([N+](=O)[O-])c([N+](=O)[O-])cc3[n+]2C)C(C)(C)c2ccccc21	97*	57*	11	6	-16	15	94*
NC(=O)CC(NC(=O)Cc1cccc2ccccc12)c1ccc(NCc2ccccc2)c([N+](=O)[O-])c1 (stereo not drawn)	9	20	5	17	-19	30	.
COC(=O)N1CCCCC1c1cc(C(=O)NCc2cccnc2)no1 (stereo not drawn)	0	-2	2	1	3	0	.
CC(C)(C)OC(=O)N1CCN(C(c2ccnc3ccccc23)c2nnnn2-c2ccc3c(c2)OCCO3)CC1 (stereo not drawn)	5	-14	-3	.	4	.	.
COc1ccc(N2c3ccccc3CN(Cc3ccccc3)[C@@H](C)[C@H]2Cc2cccnc2)cc1	-10	11	-3	-2	1	4	.
Cc1cc(O)ccc1-c1cccc2nccn12	-3	20	4	2	-3	-2	.
CC1=C(C(=O)N(C(C)C)C(C)C)CC(CC(=O)NCCN2CCOCC2)C(=O)N1Cc1ccc(C(C)(C)C)cc1 (stereo not drawn)	1	2	-4	1	-2	0	.
Cc1c(CC(=O)NCC(=O)NCC(=O)N[C@@H](Cc2ccccc2)C(=O)O)c(=O)oc2c(C)c(O)ccc12	1	8	-9	1	2	-8	.
Cc1ccccc1NC(=O)CSc1n[nH]c(-c2ccco2)n1	1	6	-3	-1	0	4	.
